Data on seven molecules can be found in ChEMBL document CHEMBL1147646, “Novel benzofuran derivatives for PET imaging of beta-amyloid plaques in Alzheimer's disease brains” (J Med Chem, 2006).

Series [1] is filed under the species Mus musculus. As to the kind of experiment: %Compound removed from ddY mouse brain after 30 mins. It counts as ADME, organism-based. The following applies: in vivo, 0.5 h.
Series [2] relates to Mus musculus. As to the kind of experiment: Ratio for drug uptake in iv dosed ddY mouse brain after 2 mins to after 30 mins. The following applies: in vivo. It counts as ADME, organism-based.
Series [3] can be described thus: Partition coefficient, log P at pH 7.4. In kind it is physicochemical. The following applies: octanol/water.
The target in series [4] is T1, Amyloid-beta precursor protein (Homo sapiens, UniProt P05067). Briefly: Displacement of [125I]IMPY from beta amyloid in human corpse AD brain.
T1 sequence (P05067 whole entry): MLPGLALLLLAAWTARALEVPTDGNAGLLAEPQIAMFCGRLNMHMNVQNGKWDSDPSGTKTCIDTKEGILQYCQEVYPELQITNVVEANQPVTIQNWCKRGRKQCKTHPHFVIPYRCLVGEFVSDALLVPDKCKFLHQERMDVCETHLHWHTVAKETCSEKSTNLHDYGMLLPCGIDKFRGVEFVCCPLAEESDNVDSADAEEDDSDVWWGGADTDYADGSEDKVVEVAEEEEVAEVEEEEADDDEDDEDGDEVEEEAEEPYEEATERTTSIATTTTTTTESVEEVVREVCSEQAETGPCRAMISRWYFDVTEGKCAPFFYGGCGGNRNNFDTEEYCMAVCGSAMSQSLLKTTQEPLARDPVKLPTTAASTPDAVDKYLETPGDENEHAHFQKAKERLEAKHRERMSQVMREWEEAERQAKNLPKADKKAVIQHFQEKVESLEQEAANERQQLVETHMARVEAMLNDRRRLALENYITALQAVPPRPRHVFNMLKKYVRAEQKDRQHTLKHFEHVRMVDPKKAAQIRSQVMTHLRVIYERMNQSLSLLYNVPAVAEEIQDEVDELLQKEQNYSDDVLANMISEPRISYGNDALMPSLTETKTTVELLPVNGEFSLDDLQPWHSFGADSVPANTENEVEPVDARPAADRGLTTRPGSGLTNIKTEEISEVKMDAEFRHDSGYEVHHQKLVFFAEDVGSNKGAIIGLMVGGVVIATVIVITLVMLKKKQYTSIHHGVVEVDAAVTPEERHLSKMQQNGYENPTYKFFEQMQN
Series [5] addresses T1, Amyloid-beta precursor protein. Briefly: Ability for neuropathological staining of cerebrovascular amyloid plaque in human corpse AD brain. It counts as functional. In outline:
(§1)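 Postmortem temporal cortex from two AD cases, 5 µm paraffin serial sections deparaffinized in xylene/ethanol, washed in water then PBS, immersed in compound solution at various concentrations (50% ethanol in PBS above 0.5 mM), PBS wash 15 min, mounted; viewed by fluorescence microscopy (G-filter); serial sections immunostained for Aβ and tau with DAB.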

For series [6] the target is unchanged. As to the kind of experiment: Labelling of accumulated amyloid plaque in Tg2576 transgenic mouse brain hippocampus expressing human APP after 30 mins. In kind it is functional, tissue-based. The following applies: tested as the 11C-labelled form.
The target is the same in series [7]. Briefly: Ability for neuropathological staining of amyloid plaque in human corpse AD brain temporal cortex. In kind it is functional, tissue-based. In outline:
as §1

Series [8] has the same target. As to the kind of experiment: Labelling of accumulated amyloid plaque in Tg2576 transgenic mouse brain cerebral cortex expressing human APP after 30 mins. In kind it is functional, tissue-based. Particulars: tested as the 11C-labelled form.
For series [9], the target named is Microtubule-associated protein tau (Homo sapiens) (UniProt P10636). Briefly: Ability for neuropathological staining of neurofibrillary tangles in human corpse AD brain temporal cortex.
Sequence of Microtubule-associated protein tau (Homo sapiens) (P10636 whole entry, looked up): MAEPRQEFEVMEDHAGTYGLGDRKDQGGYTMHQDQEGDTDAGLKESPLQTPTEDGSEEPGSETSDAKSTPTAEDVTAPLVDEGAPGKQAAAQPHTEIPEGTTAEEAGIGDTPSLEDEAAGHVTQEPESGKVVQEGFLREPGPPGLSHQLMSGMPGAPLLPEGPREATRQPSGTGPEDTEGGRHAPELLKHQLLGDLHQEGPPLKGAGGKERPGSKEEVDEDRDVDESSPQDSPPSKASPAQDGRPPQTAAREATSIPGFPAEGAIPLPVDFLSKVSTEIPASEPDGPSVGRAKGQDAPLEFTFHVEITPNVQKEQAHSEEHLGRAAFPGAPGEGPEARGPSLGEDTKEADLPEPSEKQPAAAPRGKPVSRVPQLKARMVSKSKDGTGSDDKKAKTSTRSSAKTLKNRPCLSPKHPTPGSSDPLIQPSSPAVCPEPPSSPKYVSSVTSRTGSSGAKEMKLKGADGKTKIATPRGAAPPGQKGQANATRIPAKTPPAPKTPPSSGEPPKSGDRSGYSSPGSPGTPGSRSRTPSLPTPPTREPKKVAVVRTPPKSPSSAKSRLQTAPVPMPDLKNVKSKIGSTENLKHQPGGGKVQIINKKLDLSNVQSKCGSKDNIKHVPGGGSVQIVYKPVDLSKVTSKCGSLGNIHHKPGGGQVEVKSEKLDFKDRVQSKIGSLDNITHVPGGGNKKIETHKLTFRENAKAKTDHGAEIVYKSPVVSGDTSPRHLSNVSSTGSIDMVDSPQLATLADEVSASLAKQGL

Active and inactive are the calls of the source. The calls are words filed in the database; no cut-off is given here.

On to `[11CH3]Nc1ccc(-c2cc3cc(O)ccc3o2)cc1`, for which the washout in series [1] came to 90%. In addition, in series [2], the Ratio is given as 0.07. The logD in series [3] came to 2.36.
In series [4], `Nc1ccc(-c2cc3cc(O)ccc3o2)cc1` registered a Ki of 11.5 nM.
`COc1ccc2oc(-c3ccc(N)cc3)cc2c1` returned a Ki in series [4] of 2.3 nM.
On the same count and under the same terms, under `CNc1ccc(-c2cc3cc(OC)ccc3o2)cc1` stands 1.3 nM; under `COc1ccc2oc(-c3ccc(N(C)C)cc3)cc2c1`, 12 nM.
With `CNc1ccc(-c2cc3cc(O)ccc3o2)cc1`, the result in series [5], in series [6], in [7], in series [8] and in series [9] was Active. Moreover, in [4], the affinity corresponds to a Ki of 0.7 nM.
`CN(C)c1ccc(-c2cc3cc(O)ccc3o2)cc1` gave a Ki in [4] of 2.8 nM.
